Measured values published in ChEMBL document CHEMBL1811814, “Synthesis and evaluation of indole, pyrazole, chromone and pyrimidine based conjugates for tumor growth inhibitory activities--development of highly efficacious cytotoxic agents” (Eur J Med Chem, 2010).

How the values were obtained:
Format in all cases: functional
HCC 2998 = experiment: Growth inhibition of human HCC2998 cells assessed tumor cell growth at 10^-5 M; design: scale not given: the % may be the effect or the level left
Method in brief: (§1)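 NCI 60-human-tumor-cell-line panel screen. Each compound was tested at a single concentration of 10^-5 M, and percent growth of tumor cells was recorded for each cell line. Growth inhibition was expressed from these percent-growth values.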

NCI-H226 = experiment: Growth inhibition of human NCI-H226 cells
U-251 = experiment: Growth inhibition of human U251 cells
OVCAR-8 = experiment: Growth inhibition of human OVCAR8 cells assessed tumor cell growth at 10^-5 M; design: scale not given: the % may be the effect or the level left; method in brief: as §1
EKVX = experiment: Growth inhibition of human EKVX cells
MCF7 = experiment: Growth inhibition of human MCF7 cells assessed tumor cell growth at 10^-5 M; design: scale not given: the % may be the effect or the level left; method in brief: as §1
MDA-MB-435 = experiment: Growth inhibition of human MDA-MB-435 cells
KM12 [1] = experiment: Growth inhibition of human KM12 cells assessed tumor cell growth at 10^-5 M; design: scale not given: the % may be the effect or the level left; method in brief: as §1
PC-3 = experiment: Growth inhibition of human PC3 cells assessed tumor cell growth at 10^-5 M; design: scale not given: the % may be the effect or the level left; method in brief: as §1
Malme-3M = experiment: Growth inhibition of human MALME-3M cells
SN12C = experiment: Growth inhibition of human SN12C cells
ACHN = experiment: Growth inhibition of human ACHN cells
HOP-62 = experiment: Growth inhibition of human HOP62 cells assessed tumor cell growth at 10^-5 M; design: scale not given: the % may be the effect or the level left; method in brief: as §1
COLO 205 = experiment: Growth inhibition of human COLO205 cells assessed tumor cell growth at 10^-5 M; design: scale not given: the % may be the effect or the level left; method in brief: as §1
[2] = Growth inhibition of human RPMI8266 cells
NCI-H23 [3] = experiment: Growth inhibition of human NCI-H23 cells
KM12 [4] = experiment: Growth inhibition of human KM12 cells
T47D [5] = experiment: Growth inhibition of human T47D cells
MDA-MB-468 = experiment: Growth inhibition of human MDA-MB-468 cells assessed tumor cell growth at 10^-5 M; design: scale not given: the % may be the effect or the level left; method in brief: as §1
T47D [6] = experiment: Growth inhibition of human T47D cells assessed tumor cell growth at 10^-5 M; design: scale not given: the % may be the effect or the level left
Method in brief: (§2)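 Single-dose screen at 10^-5 M across the 60 human tumor cell line panel, run to NCI standards. The value is the percent growth of each cell line in the presence of compound. Compounds active at this dose moved on to five-concentration testing (10^-4 to 10^-8 M).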

A498 = experiment: Growth inhibition of human A498 cells
HOP-92 = experiment: Growth inhibition of human HOP92 cells assessed tumor cell growth at 10^-5 M; design: scale not given: the % may be the effect or the level left; method in brief: as §1
HL-60(TB) = experiment: Growth inhibition of human HL-60(TB) cells
SF-268 = experiment: Growth inhibition of human SF268 cells assessed tumor cell growth at 10^-5 M; design: scale not given: the % may be the effect or the level left; method in brief: as §1
SK-MEL-2 [7] = experiment: Growth inhibition of human SK-MEL-2 cells
SW-620 [8] = experiment: Growth inhibition of human SW620 cells
A549 = experiment: Growth inhibition of human A549 cells assessed tumor cell growth at 10^-5 M; design: scale not given: the % may be the effect or the level left; method in brief: as §1
UACC-62 [9] = experiment: Growth inhibition of human UACC62 cells assessed tumor cell growth at 10^-5 M; design: scale not given: the % may be the effect or the level left; method in brief: as §2
LOX IMVI [10] = experiment: Growth inhibition of human LOXIMVI cells
SK-OV-3 = experiment: Growth inhibition of human SKOV3 cells
RXF 393 = experiment: Growth inhibition of human RXF393 cells
NCI-H460 [11] = experiment: Growth inhibition of human NCI-H460 cells
HCT-15 = experiment: Growth inhibition of human HCT15 cells
HCT-116 [12] = experiment: Growth inhibition of human HCT116 cells assessed tumor cell growth at 10^-5 M; design: scale not given: the % may be the effect or the level left; method in brief: as §1
SR = experiment: Growth inhibition of human SR cells
UACC-62 [13] = experiment: Growth inhibition of human UACC62 cells
UACC-257 = experiment: Growth inhibition of human UACC257 cells
OVCAR-4 [14] = experiment: Growth inhibition of human OVCAR4 cells assessed tumor cell growth at 10^-5 M; design: scale not given: the % may be the effect or the level left; method in brief: as §1
NCI-H460 [15] = experiment: Growth inhibition of human NCI-H460 cells assessed tumor cell growth at 10^-5 M; design: scale not given: the % may be the effect or the level left; method in brief: as §1
NCI-H322M [16] = experiment: Growth inhibition of human NCI-H322M cells
HCT-116 [17] = experiment: Growth inhibition of human HCT116 cells
K562 = experiment: Growth inhibition of human K562 cells
SK-MEL-2 [18] = experiment: Growth inhibition of human SK-MEL-2 cells assessed tumor cell growth at 10^-5 M; design: scale not given: the % may be the effect or the level left; method in brief: as §1
SW-620 [19] = experiment: Growth inhibition of human SW620 cells assessed tumor cell growth at 10^-5 M; design: scale not given: the % may be the effect or the level left; method in brief: as §2
SK-MEL-28 = experiment: Growth inhibition of human SK-MEL-28 cells assessed tumor cell growth at 10^-5 M; design: scale not given: the % may be the effect or the level left; method in brief: as §1
NCI-H322M [20] = experiment: Growth inhibition of human NCI-H322M cells assessed tumor cell growth at 10^-5 M; design: scale not given: the % may be the effect or the level left; method in brief: as §1
OVCAR-3 = experiment: Growth inhibition of human OVCAR3 cells assessed tumor cell growth at 10^-5 M; design: scale not given: the % may be the effect or the level left; method in brief: as §1
SF-539 = experiment: Growth inhibition of human SF539 cells assessed tumor cell growth at 10^-5 M; design: scale not given: the % may be the effect or the level left; method in brief: as §1
LOX IMVI [21] = experiment: Growth inhibition of human LOXIMVI cells assessed tumor cell growth at 10^-5 M; design: scale not given: the % may be the effect or the level left; method in brief: as §1
IGROV-1 = experiment: Growth inhibition of human IGROV1 cells assessed tumor cell growth at 10^-5 M; design: scale not given: the % may be the effect or the level left; method in brief: as §1
OVCAR-4 [22] = experiment: Growth inhibition of human OVCAR4 cells
NCI-H23 [23] = experiment: Growth inhibition of human NCI-H23 cells assessed tumor cell growth at 10^-5 M; design: scale not given: the % may be the effect or the level left; method in brief: as §1
[24] = read-out: LC50 (the source's name)

O=C1/C(=C\c2coc3ccccc3c2=O)c2ccccc2N1c1c(Cl)cccc1Cl
Activity (HCC 2998): 53% | GI50 (NCI-H226): 20.8 µM | CC50 (NCI-H226; [24]): > 100 µM | GI50 (U-251): 1.4 µM | CC50 (U-251; [24]): > 100 µM | Activity (OVCAR-8): 31.58% | GI50 (EKVX): 2.8 µM | CC50 (EKVX; [24]): > 100 µM | Activity (MCF7): 31.61% | GI50 (MDA-MB-435): 2.6 µM | CC50 (MDA-MB-435; [24]): > 100 µM | Activity (KM12 [1]): 27.09% | Activity (PC-3): 31.81% | GI50 (Malme-3M): 2.4 µM | CC50 (Malme-3M; [24]): > 100 µM | GI50 (SN12C): 3.3 µM | CC50 (SN12C; [24]): > 100 µM | GI50 (ACHN): 4.1 µM | CC50 (ACHN; [24]): > 100 µM | Activity (HOP-62): 68.24% | Activity (COLO 205): 55.33% | GI50 [2]: 1.2 µM | CC50 [2, 24]: 69.1 µM | GI50 (NCI-H23 [3]): 4.4 µM | GI50 (KM12 [4]): 3 µM | CC50 (KM12 [4]; [24]): > 100 µM | GI50 (T47D [5]): 3 µM | CC50 (T47D [5]; [24]): > 100 µM | Activity (MDA-MB-468): 44.85% | Activity (T47D [6]): 30.04% | GI50 (A498): 4.3 µM | CC50 (A498; [24]): > 100 µM | Activity (HOP-92): 32.08% | GI50 (HL-60(TB)): 2 µM | CC50 (HL-60(TB); [24]): > 100 µM | Activity (SF-268): 31.99% | GI50 (SK-MEL-2 [7]): 2.7 µM | CC50 (SK-MEL-2 [7]; [24]): 61.6 µM | GI50 (SW-620 [8]): 5.2 µM | CC50 (SW-620 [8]; [24]): > 100 µM | Activity (A549): 26.65% | Activity (UACC-62 [9]): 36.62% | GI50 (LOX IMVI [10]): 1.5 µM | CC50 (LOX IMVI [10]; [24]): 57.5 µM | GI50 (SK-OV-3): 35.4 µM | CC50 (SK-OV-3; [24]): > 100 µM | GI50 (RXF 393): 1.8 µM | CC50 (RXF 393; [24]): 69.1 µM | GI50 (NCI-H460 [11]): 2 µM | CC50 (NCI-H460 [11]; [24]): > 100 µM | GI50 (HCT-15): 0.6 µM | CC50 (HCT-15; [24]): > 100 µM | Activity (HCT-116 [12]): 35.61% | GI50 (SR): 1.4 µM | CC50 (SR; [24]): > 100 µM | GI50 (UACC-62 [13]): 2.1 µM | CC50 (UACC-62 [13]; [24]): > 100 µM | GI50 (UACC-257): 4.5 µM | CC50 (UACC-257; [24]): > 100 µM | Activity (OVCAR-4 [14]): 49.54% | Activity (NCI-H460 [15]): 19.05% | GI50 (NCI-H322M [16]): 5.8 µM | CC50 (NCI-H322M [16]; [24]): > 100 µM | GI50 (HCT-116 [17]): 1.9 µM | CC50 (HCT-116 [17]; [24]): > 100 µM | GI50 (K562): 2 µM | CC50 (K562; [24]): > 100 µM | Activity (SK-MEL-2 [18]): 85.69% | Activity (SW-620 [19]): 35% | Activity (SK-MEL-28): 47.32% | Activity (NCI-H322M [20]): 73.67% | Activity (OVCAR-3): 16.79% | Activity (SF-539): 49.4% | Activity (LOX IMVI [21]): 37.07% | Activity (IGROV-1): 48.69% | GI50 (OVCAR-4 [22]): 3.6 µM | CC50 (OVCAR-4 [22]; [24]): > 100 µM | Activity (NCI-H23 [23]): 55.41%
